Measured values taken from ChEMBL document CHEMBL2203229, “Structure Activity Relationship Study of the Cleistriosides and Cleistetrosides for Antibacterial/Anticancer Activity” (ACS Med Chem Lett, 2012).
Converted amounts (≈) assume the structure as drawn.

Key:
HCT-15 = experiment: Growth inhibition of human HCT15 cells after 48 hrs by sulforhodamine B assay; format: functional; details: HCT-15, 48 h
Method in brief: (§1)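 Cells in RPMI 1640 with 5% FBS, plated at 5,000–40,000/well and grown 24 h. Time-zero plates fixed with TCA. Five drug concentrations, 48 h at 37 °C, 5% CO₂. Fixation with TCA (10% final for adherent lines; 16% final for suspension lines), staining with 0.4% SRB, reading at 515 nm. GI50 is the concentration giving a 50% reduction in net protein increase relative to time zero.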

A498 = experiment: Growth inhibition of human A498 cells after 48 hrs by sulforhodamine B assay; format: functional; details: A498, 48 h; method in brief: as §1
MCF7 = experiment: Growth inhibition of human MCF7 cells after 48 hrs by sulforhodamine B assay; format: functional; details: MCF7, 48 h; method in brief: as §1
[1] = Growth inhibition of human NCI-ADR-RES cells after 48 hrs by sulforhodamine B assay; format: functional; method in brief: as §1
PC-3 = experiment: Growth inhibition of human PC3 cells after 48 hrs by sulforhodamine B assay; format: functional; details: PC-3, 48 h; method in brief: as §1
Escherichia coli [2] = experiment: Antibacterial activity against Escherichia coli K-12 MG1655 assessed as growth inhibition after 16 hrs by broth dilution method; format: functional; details: K-12 substr. MG1655, 16 h
Method in brief: (§2)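 Strains grown overnight in LB, diluted 10-fold, shaken at 37 °C for 45 min–1 h (~10⁸ CFU/mL), then diluted ~1000-fold to ~10⁵ CFU/mL. Broth dilution in LB: 20 mM DMSO stocks, 1:2 serial dilutions giving seven concentrations, inoculum added 1:1. OD600 read with shaking.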

CAKI-1 = experiment: Growth inhibition of human CAKI-1 cells after 48 hrs by sulforhodamine B assay; format: functional; details: CAKI-1, 48 h; method in brief: as §1
MDA-MB-435 = experiment: Growth inhibition of human MDA-MB-435 cells after 48 hrs by sulforhodamine B assay; format: functional; details: MDA-MB-435, 48 h; method in brief: as §1
NCI-H460 [3] = experiment: Cytotoxicity against human NCI-H460 cells assessed as inhibition of cell viability by MTT assay; format: functional, cell-based
Method in brief: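 NCI-H460 cells in RPMI 1640 with 10% FBS and 2 mM glutamine at 37 °C, 5% CO₂. Seeded at 10,000 cells/well for 12 h, then dosed in 1% FBS medium (DMSO below 0.1% final). MTT (10 µL of 5 mg/mL) for 4 h, formazan dissolved in DMSO for 45 min, absorbance at 562 nm. Triplicate wells, at least three runs (N = 9).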

SF-539 = experiment: Growth inhibition of human SF539 cells after 48 hrs by sulforhodamine B assay; format: functional; details: SF-539, 48 h; method in brief: as §1
SR = experiment: Growth inhibition of human SR cells after 48 hrs by sulforhodamine B assay; format: functional; method in brief: as §1
A549 = experiment: Growth inhibition of human A549 cells after 48 hrs by sulforhodamine B assay; format: functional; details: A549, 48 h; method in brief: as §1
HT-29 = experiment: Growth inhibition of human HT-29 cells after 48 hrs by sulforhodamine B assay; format: functional; details: HT-29, 48 h; method in brief: as §1
RPMI-8226 = experiment: Growth inhibition of human RPMI8226 cells after 48 hrs by sulforhodamine B assay; format: functional; details: RPMI-8226, 48 h; method in brief: as §1
SNB-75 = experiment: Growth inhibition of human SNB75 cells after 48 hrs by sulforhodamine B assay; format: functional; details: SNB-75, 48 h; method in brief: as §1
DU-145 = experiment: Growth inhibition of human DU145 cells after 48 hrs by sulforhodamine B assay; format: functional; details: DU-145, 48 h; method in brief: as §1
SK-MEL-5 = experiment: Growth inhibition of human SK-MEL-5 cells after 48 hrs by sulforhodamine B assay; format: functional; details: SK-MEL-5, 48 h; method in brief: as §1
Escherichia coli [4] = experiment: Antibacterial activity against Escherichia coli K-12 BAS901 harboring genetically modified imp-4213, zab4292::Tn5 assessed as growth inhibition after 16 hrs by broth dilution method; format: functional; details: K-12 BAS901, 16 h
Method in brief: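 Kanamycin-resistant strain grown overnight in LB with kanamycin 50 µg/mL, diluted 10-fold, then shaken at 37 °C for 45 min–1 h (~10⁸ CFU/mL). Diluted ~1000-fold to 10⁵ CFU/mL in LB. DMSO stocks (20 mM) prepared as 4X working solutions in LB. Seven 1:2 serial dilutions mixed with equal-volume inoculum. OD600 read with shaking.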

NCI-H460 [5] = experiment: Growth inhibition of human NCI-H460 cells after 48 hrs by sulforhodamine B assay; format: functional; details: NCI-H460, 48 h; method in brief: as §1
[6] = Antibacterial activity against Bacillus subtilis JH642 containing trpC2 pheA1 assessed as growth inhibition after 16 hrs by broth dilution method; format: functional, Bacillus subtilis subsp. subtilis str. JH642; method in brief: as §2
OVCAR-3 = experiment: Growth inhibition of human OVCAR3 cells after 48 hrs by sulforhodamine B assay; format: functional; details: OVCAR-3, 48 h; method in brief: as §1
BT-549 = experiment: Growth inhibition of human BT549 cells after 48 hrs by sulforhodamine B assay; format: functional; details: BT-549, 48 h; method in brief: as §1

Row | Compound | GI50 (HCT-15) [µM] | GI50 (A498) [µM] | GI50 (MCF7) [µM] | GI50 [1] [µM] | GI50 (PC-3) [µM] | MIC (Escherichia coli [2]) [µM] | GI50 (CAKI-1) [µM] | GI50 (MDA-MB-435) [µM] | IC50 (NCI-H460 [3]) [µM] | GI50 (SF-539) [µM] | GI50 (SR) [µM] | GI50 (A549) [µM] | GI50 (HT-29) [µM] | GI50 (RPMI-8226) [µM] | GI50 (SNB-75) [µM] | GI50 (DU-145) [µM] | GI50 (SK-MEL-5) [µM] | MIC (Escherichia coli [4]) [µM] | GI50 (NCI-H460 [5]) [µM] | MIC [6] [µM] | also measured
1 | CCCCCCCCCCCCO[C@@H]1O[C@@H](C)[C@H](O[C@@H]2O[C@@H](C)[C@H](OC(C)=O)[C@@H](O[C@@H]3O[C@@H](C)[C@H](OC(C)=O)[C@@H](O)[C@H]3OC(C)=O)[C@H]2O)[C@@H](O)[C@H]1O | 8.39 | 6.73 | 4.84 | 9.29 | 2.37 | > 64 | 8.78 | 7.68 | 90.9 | 7.11 | 3.2 | 6.69 | 4.35 | 4.12 | 3.42 | 7.94 | 6.21 | > 64 | 6.32 | 32 (≈ 24 µg/mL) | GI50 (OVCAR-3): 5.91 µM; GI50 (BT-549): 7.9 µM
2 | CCCCCCCCCCCCO[C@@H]1O[C@@H](C)[C@H](O[C@@H]2O[C@@H](C)[C@H](OC(C)=O)[C@@H](O[C@@H]3O[C@@H](C)[C@H](OC(C)=O)[C@@H](O[C@@H]4O[C@@H](C)[C@H](OC(C)=O)[C@@H](O)[C@H]4O)[C@H]3OC(C)=O)[C@H]2O)[C@@H](O)[C@H]1O | 7.54 | 7.57 | 1.74 | 9.15 | 5.3 | > 64 | 8.45 | 6 | 9.1 | 4.7 | 1.45 | 9.47 | 8.02 | 1.86 | 1.36 | 7.92 | 1.76 | > 64 | 7.58 | 4 (≈ 3.76 µg/mL) | GI50 (OVCAR-3): 4.84 µM; GI50 (BT-549): 8.46 µM
3 | CCCCCCCCCCCCO[C@@H]1O[C@@H](C)[C@H](O[C@@H]2O[C@@H](C)[C@H](OC(C)=O)[C@@H](O[C@@H]3O[C@@H](C)[C@H](O)[C@@H](O[C@@H]4O[C@@H](C)[C@H](OC(C)=O)[C@@H](OC(C)=O)[C@H]4OC(C)=O)[C@H]3OC(C)=O)[C@H]2O)[C@@H](O)[C@H]1O | 1.52 | 0.02 | 0.94 | 2.24 | 0.75 | > 64 | 0.6 | 0.84 | 9.8 | 0.91 | 0.85 | 0.97 | 0.91 | 0.92 | 0.62 | 0.79 | 0.82 | > 64 | 0.96 | > 64 | GI50 (OVCAR-3): 0.8 µM; GI50 (BT-549): 0.88 µM
4 | CCCCCCCCCCCCO[C@@H]1O[C@@H](C)[C@H](O[C@@H]2O[C@@H](C)[C@H](OC(C)=O)[C@@H](O[C@@H]3O[C@@H](C)[C@H](OC(C)=O)[C@@H](O[C@@H]4O[C@@H](C)[C@H](O)[C@@H](O)[C@H]4OC(C)=O)[C@H]3OC(C)=O)[C@H]2O)[C@@H](O)[C@H]1O | 8.33 | 5.64 | 5.29 | 8.9 | 6.55 | > 64 | 9.24 | 7.25 | 12.8 | 7.17 | 3.83 | 8.18 | 8.13 | 2.84 | 2.18 | 7.47 | 6.27 | > 64 | 8.43 | 8 (≈ 7.51 µg/mL) | GI50 (OVCAR-3): 6.07 µM; GI50 (BT-549): 8.39 µM
5 | CCCCCCCCCCCCO[C@@H]1O[C@@H](C)[C@H](O[C@@H]2O[C@@H](C)[C@H](OC(C)=O)[C@@H](O[C@@H]3O[C@@H](C)[C@H](O)[C@@H](OC(C)=O)[C@H]3OC(C)=O)[C@H]2O)[C@@H](O)[C@H]1O | 7.38 | 5.13 | 1.62 | 7.92 | 0.89 | > 64 | 6.57 | 1.49 | 12.5 | 3.1 | 1.2 | 2.08 | 1.21 | 1 | 0.9 | 2.48 | 1.23 | 32 (≈ 24 µg/mL) | 1.54 | 8 (≈ 6.01 µg/mL) | GI50 (OVCAR-3): 1.49 µM; GI50 (BT-549): 4.54 µM
6 | CCCCCCCCCCCCO[C@@H]1O[C@@H](C)[C@H](O[C@@H]2O[C@@H](C)[C@H](OC(C)=O)[C@@H](O[C@@H]3O[C@@H](C)[C@H](OC(C)=O)[C@@H](O[C@@H]4O[C@@H](C)[C@H](OC(C)=O)[C@@H](O)[C@H]4OC(C)=O)[C@H]3OC(C)=O)[C@H]2O)[C@@H](O)[C@H]1O | 1.01 | 0.73 | 0.87 | 3.38 | 0.82 | > 64 | 1.42 | 0.83 | 7.5 | 0.83 | 0.86 | 1.18 | 0.97 | 0.96 | 0.5 | 0.8 | 0.74 | > 64 | 0.94 | 4 (≈ 3.92 µg/mL) | GI50 (OVCAR-3): 0.77 µM; GI50 (BT-549): 0.94 µM
